STAT3 act: increases IL-6 driven STAT3 reporter signal; U3A cells, IL-6 STAT3-luciferase reporter, luminescence; 100% = signal with IL-6 EC80 alone; activation (% of control), % at 5.6 µM; hit rate 0.91% among 190,000;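 active = activation above the screen-wide mean of compound activation plus 3 SD, cut at about 130% in these data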;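 note: 0% = background luminescence of wells with medium and substrate only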
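Detection: reporter luminescence signal / Assay system: STAT1-lacking human U3A cells, STAT3 luciferase reporter / Incubation: compound pre-incubation 1 h before IL-6, then 6 h stimulation at 37 °C / Control set: IL-6-only high control / Read-out: % activation relative to IL-6 control / Probe or stimulus: Interleukin-6, 33 ng/mL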
STAT1 blocker: STAT1 signaling inhibition. AID 920. NIH 3T3 STAT1-luciferase reporter, IFN-gamma, luminescence. hit rate 0.35% among 200,000. inhibition, % at 5.5 µM;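 active = inhibition above a set limit, the mean inhibition across all tested compounds plus 3 SD, cut at about 34% in these data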;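 note: 0% = IFN-gamma with DMSO and 100% = IFN-gamma with 300 µM nifuroxazide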
STAT3 inh: reduces IL-6 driven STAT3 reporter signal | U3A cells, IL-6 STAT3-luciferase reporter, luminescence; host cell line lacks STAT1 | inhibition, % at 5.5 µM | hit rate 0.89% among 190,000 | AID 862;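 active = inhibition above the mean inhibition across all screened compounds plus 3 SD, cut at about 44% in these data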;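 note: 0% = DMSO only wells and 100% = 100 µM nifuroxazide control wells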
PPC-1+TRAIL kill: PPC-1 cancer cell killing with TRAIL present; PPC-1 cells + TRAIL, ATPLite viability luminescence; AID 1443; cell killing (% activity), % at 4 µM or 5 µM; hit rate 0.41% among 220,000;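 active = cell killing above 50% in the first pass at 4 µM, then a duplicate retest at 5 µM averaging 50% or more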;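 note: plate controls were cells with TRAIL plus DMSO for no effect and medium-only wells lacking cells for full effect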
C8 TRAIL sens: caspase-8 TRAIL sensitization; NB7+C8 cells + TRAIL, ATPlite viability luminescence; inhibition (viability loss, TRAIL sensitization), % at 10 µM; hit rate 1% among 360,000;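 active = compounds causing at least 50% loss of cell viability in the single-dose screen, relative to plate controls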
* hit, by the source's call; . = not tested or not shown; ! = a repeat was not active. Only some compounds are listed: those with a hit (about 1.8% of all), similar ones and a draw of the others.

SMILES | STAT3 act | STAT1 blocker | STAT3 inh | PPC-1+TRAIL kill | C8 TRAIL sens
COc1cc(OC)cc(-c2nnc(Nc3nc4c(F)cccc4s3)o2)c1 | 103 | 6 | 0 | 20 | -1
CCOc1ccccc1NC(=O)c1nc(S(=O)(=O)Cc2ccccc2)ncc1Cl | . | . | . | . | 96*
O=C(Nc1ccc(C(=O)N2CCCCC2)cc1)c1ccccc1Cl | . | . | . | . | 23
CCCCCCCCOC(=O)c1cc([N+](=O)[O-])c(Sc2ncnc3nc[nH]c23)c([N+](=O)[O-])c1 | . | . | . | . | 67*
Cc1cccc(CCN2CCN=C2N(C)C)c1 | . | . | . | . | 12
CN1CCN(C(=O)c2cccn(Cc3ccc(C(F)(F)F)cc3)c2=O)CC1 | . | . | . | . | 1
COc1ccc(/C=C(\C#N)c2nc3ccccc3[nH]2)cc1O | . | . | . | . | 52*
CCn1c2ccccc2c2cc(Nc3cc(C)nc4ncnn34)ccc21 | 136* | -2 | -43 | 32 | 8
O=C(CSc1ccc(-c2nc3ccccc3[nH]2)cn1)Nc1ccc(S(=O)(=O)N2CCCC2)cc1 | 105 | -2 | -9 | 3 | 8
COc1cc(/C=N/Nc2nc(N3CCCC3)nc(N3CCCC3)n2)ccc1O | 96 | 0 | 9 | 29 | 1
Oc1ccc(C=NNC(=S)Nc2ccccc2)nc1 | . | . | . | . | 17
O=C(CSc1nnc(NC(=O)c2ccc(F)cc2F)s1)NC1CCCC1 | . | . | . | . | 47
CC1=NN(c2ccccc2)C(=O)/C1=C\c1c(C)[nH]n(-c2ccccc2)c1=O | 144* | -1 | -49 | 12 | 17
O=C1NCCN1CCNc1nc(NCC2CC2)nc2cc(-c3ccccc3)sc12 | . | . | . | . | 1
Cc1ccc(-c2ccc(/C=N/NC(N)=S)o2)cc1 | . | . | . | -9 | 10
O=C(O)c1ccccc1-c1ccccc1C(=O)NCc1ccccc1F | . | . | . | . | 5
Cc1onc(-c2ccccc2Cl)c1C(=O)O/N=C(\N)c1cccc([N+](=O)[O-])c1 | . | . | . | . | 88*
CCn1cc(/C=C/C(=O)c2ccc(O)cc2)c(C)n1 | 104 | -20 | 0 | 37 | 64*
Nc1nc(N)c2cc(Sc3ccc4ccccc4c3)ccc2n1 | . | . | . | 34 | 73*
Cc1cccc2sc(NNC(=O)c3ccc(S(=O)(=O)N4CC(C)CC(C)C4)cc3)nc12 (stereo not given) | 108 | 11 | -10 | 27 | 66*
CCOc1ccc(-c2cc(C(=O)N/N=C/c3cccnc3)c3ccccc3n2)cc1 | . | . | . | . | 74*
O=c1[nH]c2ccccc2nc1/C=C(\O)c1cccs1 | 169* | -51 | -84 | 14 | 37
Cc1cccc(NC(=O)c2nc[nH]c2C(=O)N[C@@H](CCCCNC(=O)OC(C)(C)C)C(=O)OC(C)(C)C)c1 | . | . | . | 10 | 51*
COc1ccc(Cn2c(SCc3ccccc3C)nc3cc(OC)c(OC)cc3c2=N)cc1 | 100 | -2 | 5 | 8 | 86*
Nc1nnnn1/N=C/C(Br)=C/c1ccccc1 | 99 | -9 | 11 | 8 | 59*
SMILES | STAT3 act | STAT1 blocker | STAT3 inh | PPC-1+TRAIL kill | C8 TRAIL sens
CN(C)c1nc(Nc2ccc(Cl)cc2)nc(OCC#N)n1 | 136* | 14 | -37 | 7 | 6
CCCC[C@@H]1CNCCN1CCc1cc(C(F)(F)F)cc(C(F)(F)F)c1 | . | . | . | . | 11
CCOC(=O)/C(C#N)=C/C=C1/C=CC=CN1C | . | . | . | -20 | 4
CCOC(=O)c1c(C)nc2c(c1-c1cc(OC)ccc1OC)C(=O)c1ccccc1-2 | 107 | 0 | -1 | -4 | 68*
CC(C)Oc1ccc(C2NC(=O)c3ccccc3O2)cc1 (stereo not given) | . | . | . | . | 29
O=C(O)CSCC(=O)Nc1ccc(Cl)cc1C(F)(F)F | 99 | 0 | 8 | 14 | 4
CN(C)CCNC(=O)CNC(=S)N(CCCN1CCOCC1)Cc1cccs1 | 98 | 2 | 10 | 30 | -5
CCc1ccc(C2=NN(C(=O)OC)C(O)(C(F)(F)F)C2)cc1 (stereo not given) | 48 | 38* | 69* | 35 | 55*
CS(=O)(=O)c1nc(-c2ccc(Br)cc2)cc(-c2ccccc2)c1C#N | 99 | -3 | 2 | 31 | 88*
Cc1ccc2nc(NC(=S)NC(=O)c3ccco3)sc2c1 | 106 | -23 | -10 | 6 | 82*
CCOc1cccc(C(=O)Nc2ccc3[nH]ncc3c2)c1 | . | . | . | . | 62*
COc1ccc2nc(Nc3ccc4c(c3)OCO4)sc2c1 | 91 | -57 | 12 | 39 | 5

Screens deposited in PubChem by several laboratories.
